Activity calls are given as the source filed them. The rule behind the calls is not given here.
What was measured:
[1] = Drug uptake in C57BL/6N mouse whole blood at 3 mg/kg, po measured at 3 hrs; type: ADME, organism-based; conditions: read-out: Drug uptake
Summary of the method: (§1)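 Whole-blood compound exposure was measured 3 h after oral dosing (0.03-3 mg/kg) in HFD mice run through the OGTT dose titration. Unbound levels were derived using the plasma free fraction.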

[2] = target: Somatostatin receptor type 1 (Homo sapiens, UniProt P30872); assay: Antagonist activity at human SSTR1 expressed in CHO-K1 cell membranes; type: functional, cell-based
Summary of the method: (§2)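 Counter-screen by filtration membrane binding: competitive displacement of radiolabeled SST-28 from cell membranes expressing human SSTR1, SSTR2, SSTR3 or SSTR4. The IC50 is the mean of at least duplicate experiments within a maximal threefold range.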

[3] = target: Somatostatin receptor type 3 (Homo sapiens, UniProt P32745); assay: Antagonist activity at human SSTR3 expressed in CHO-K1 cell membranes; type: functional, cell-based; summary of the method: as §2
[4] = target: Potassium voltage-gated channel subfamily E member 1 (Homo sapiens, UniProt P15382); assay: Inhibition of IKs (unknown origin)
[5] = target: Voltage-dependent L-type calcium channel subunit alpha-1C (Homo sapiens, UniProt Q13936); assay: Inhibition of Cav1.2 (unknown origin)
[6] = target: T1, Prostaglandin D2 receptor (Homo sapiens, UniProt Q13258); assay: Inhibition of prostanoid DP receptor (unknown origin)
T1 sequence (Q13258 whole entry): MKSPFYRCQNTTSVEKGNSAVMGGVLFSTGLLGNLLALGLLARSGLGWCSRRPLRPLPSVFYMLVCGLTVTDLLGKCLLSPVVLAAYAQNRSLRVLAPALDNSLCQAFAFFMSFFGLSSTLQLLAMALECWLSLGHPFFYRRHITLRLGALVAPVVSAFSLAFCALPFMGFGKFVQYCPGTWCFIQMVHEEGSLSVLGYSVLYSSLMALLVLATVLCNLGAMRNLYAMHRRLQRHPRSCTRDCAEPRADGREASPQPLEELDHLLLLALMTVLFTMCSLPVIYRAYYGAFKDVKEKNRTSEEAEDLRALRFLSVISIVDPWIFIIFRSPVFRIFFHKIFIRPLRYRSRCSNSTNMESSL

[7] = Fraction unbound in rat plasma at 0.1 uM using [3H]-labeled compound; type: ADME, cell-free
[8] = Clearance in rhesus monkey at […], iv or 1 mg/kg, po; type: ADME, organism-based, Macaca mulatta; conditions: in vivo
[9] = Half life in rat at 1 mg/kg, iv or 2 mg/kg, po; type: ADME, organism-based; conditions: in vivo
Summary of the method: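 Rat pharmacokinetics after separate intravenous (1 mg/kg) and oral (2 mg/kg) dosing. Clearance is reported in mL/kg/min and half-life in hours. Oral bioavailability is given as F (%).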

[10] = Half life in dog at […], iv or 1 mg/kg, po; type: ADME, organism-based, Canis lupus familiaris; conditions: in vivo
[11] = Half life in rhesus monkey at […], iv or 1 mg/kg, po; type: ADME, organism-based, Macaca mulatta; conditions: in vivo
[12] = Fraction unbound in human plasma at 0.1 uM using [3H]-labeled compound; type: ADME, cell-free
Cytochrome P450 3A4 = Cytochrome P450 3A4 (Homo sapiens, UniProt P08684); assay: Inhibition of human CYP3A4; type: ADME
[13] = target: T2, Nuclear receptor subfamily 1 group I member 2 (Homo sapiens, UniProt O75469); assay: Activation of human PXR; type: ADME
T2 sequence (O75469 whole entry): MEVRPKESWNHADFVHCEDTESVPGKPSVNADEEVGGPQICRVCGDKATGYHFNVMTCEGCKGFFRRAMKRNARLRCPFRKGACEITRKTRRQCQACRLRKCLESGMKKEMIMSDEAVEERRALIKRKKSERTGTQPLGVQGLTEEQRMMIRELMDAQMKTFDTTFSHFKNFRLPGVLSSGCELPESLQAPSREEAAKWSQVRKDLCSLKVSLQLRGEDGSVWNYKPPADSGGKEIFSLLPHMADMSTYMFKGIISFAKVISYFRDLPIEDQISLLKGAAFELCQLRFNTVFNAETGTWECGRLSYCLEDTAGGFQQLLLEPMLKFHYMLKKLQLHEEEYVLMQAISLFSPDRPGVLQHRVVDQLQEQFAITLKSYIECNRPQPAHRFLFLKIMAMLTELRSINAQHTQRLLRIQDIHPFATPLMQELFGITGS

[14] = Aqueous solubility of the compound in neutral solution; type: physicochemical
Pancreatic islet [15] = assay: Induction of glucose-dependent insulin secretion in human pancreatic islets at 0.5 to 5 uM preincubated for 30 mins with 16 mM glucose followed by compound addition measured after 60 mins by ELISA; type: functional, cell-based
Summary of the method: (§3)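 Isolated pancreatic islets from non-diabetic human donors were incubated with compound at 0.5 or 5 µM in 2 mM (G2) or 16 mM (G16) glucose. Insulin secretion was measured against a DMSO control, with P<0.05 significance.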

Pancreatic islet [16] = assay: Induction of glucose-dependent insulin secretion in human pancreatic islets at 0.5 to 5 uM preincubated for 30 mins with 2 mM glucose followed by compound addition measured after 60 mins by ELISA; type: functional, cell-based; summary of the method: as §3
[17] = Drug uptake in C57BL/6N mouse whole blood at 1 mg/kg, po measured at 3 hrs; type: ADME, organism-based; conditions: read-out: Drug uptake; summary of the method: as §1
[18] = Drug uptake in C57BL/6N mouse whole blood at 0.1 mg/kg, po measured at 3 hrs; type: ADME, organism-based; conditions: read-out: Drug uptake; summary of the method: as §1
[19] = Drug uptake in C57BL/6N mouse whole blood at 0.03 mg/kg, po measured at 3 hrs; type: ADME, organism-based; conditions: read-out: Drug uptake; summary of the method: as §1
[20] = Unbound plasma concentration in C57BL/6N mouse plasma at 3 mg/kg, po measured at 3 hrs; type: ADME, organism-based; conditions: in vivo
[21] = Unbound plasma concentration in C57BL/6N mouse plasma at 1 mg/kg, po measured at 3 hrs; type: ADME, organism-based; conditions: in vivo
[22] = Unbound plasma concentration in C57BL/6N mouse plasma at 0.3 mg/kg, po measured at 3 hrs; type: ADME, organism-based; conditions: in vivo
[23] = Unbound plasma concentration in C57BL/6N mouse plasma at 0.1 mg/kg, po measured at 3 hrs; type: ADME, organism-based; conditions: in vivo
Mus musculus [24] = assay: Induction of hypoglycemia in C57BL/6N mouse assessed as decrease in basal blood glucose levels at 3 to 30 mg/kg, po measured over 5 hrs; type: organism-based; conditions: in vivo
Mus musculus [25] = assay: Antidiabetic activity in HFD fed C57BL/6N mouse assessed as increase in circulating total GLP-1 levels at 10 mg/kg, po pretreated for 60 mins measured 5 mins post glucose challenge by OGTT; type: functional, organism-based
Summary of the method: (§4)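 The SSTR5 antagonist was given orally at 10 mg/kg, alone or combined with des-fluoro sitagliptin at 10 mg/kg, ahead of an oral glucose challenge. Blood was sampled 5 min after glucose for circulating total GLP-1, active GLP-1[7-36] amide and plasma insulin.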

Mus musculus [26] = assay: Antidiabetic activity in HFD fed C57BL/6N mouse assessed as increase in plasma insulin levels at 10 mg/kg, po pretreated for 60 mins measured 5 mins post glucose challenge by OGTT; type: functional, organism-based; summary of the method: as §4
Mus musculus [27] = assay: Antidiabetic activity in HFD fed C57BL/6N mouse assessed as increase in circulating active GLP-1 levels at 10 mg/kg, po cotreated with DPP4 inhibitor des-fluoro sitagliptin pretreated with compound for 60 mins followed by glucose challenge measured after 120 mins by OGTT; type: functional, organism-based
Mus musculus [28] = assay: Antidiabetic activity in HFD fed C57BL/6N mouse assessed as increase in plasma insulin levels at 10 mg/kg, po cotreated with DPP4 inhibitor des-fluoro sitagliptin pretreated with compound for 60 mins followed by glucose challenge measured after 120 mins by OGTT; type: functional, organism-based

Somatostatin receptor type 1, sequence (P30872 whole entry): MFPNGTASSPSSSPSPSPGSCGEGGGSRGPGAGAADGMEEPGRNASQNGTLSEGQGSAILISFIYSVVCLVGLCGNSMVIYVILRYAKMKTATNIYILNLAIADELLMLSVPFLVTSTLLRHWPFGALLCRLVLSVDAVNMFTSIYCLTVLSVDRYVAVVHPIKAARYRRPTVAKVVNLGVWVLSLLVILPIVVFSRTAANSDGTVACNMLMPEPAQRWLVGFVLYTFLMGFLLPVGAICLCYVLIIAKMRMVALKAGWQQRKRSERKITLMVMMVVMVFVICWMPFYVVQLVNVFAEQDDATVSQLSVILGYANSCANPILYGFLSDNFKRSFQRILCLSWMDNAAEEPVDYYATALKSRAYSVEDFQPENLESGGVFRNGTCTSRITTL
Cytochrome P450 3A4, sequence (P08684 whole entry): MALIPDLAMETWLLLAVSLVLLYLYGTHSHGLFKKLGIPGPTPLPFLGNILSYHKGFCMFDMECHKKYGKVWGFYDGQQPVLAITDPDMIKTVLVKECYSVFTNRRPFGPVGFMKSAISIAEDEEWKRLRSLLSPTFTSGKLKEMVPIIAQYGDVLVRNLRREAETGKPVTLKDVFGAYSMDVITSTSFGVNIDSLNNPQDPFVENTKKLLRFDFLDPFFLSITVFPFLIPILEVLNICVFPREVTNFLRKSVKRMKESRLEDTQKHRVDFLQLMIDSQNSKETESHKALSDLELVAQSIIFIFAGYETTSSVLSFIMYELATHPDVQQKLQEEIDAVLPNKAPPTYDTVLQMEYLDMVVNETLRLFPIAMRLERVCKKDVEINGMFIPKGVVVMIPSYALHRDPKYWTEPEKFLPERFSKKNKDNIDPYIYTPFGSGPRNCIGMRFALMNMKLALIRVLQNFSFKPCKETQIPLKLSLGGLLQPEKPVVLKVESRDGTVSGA
Somatostatin receptor type 3, sequence (P32745 whole entry): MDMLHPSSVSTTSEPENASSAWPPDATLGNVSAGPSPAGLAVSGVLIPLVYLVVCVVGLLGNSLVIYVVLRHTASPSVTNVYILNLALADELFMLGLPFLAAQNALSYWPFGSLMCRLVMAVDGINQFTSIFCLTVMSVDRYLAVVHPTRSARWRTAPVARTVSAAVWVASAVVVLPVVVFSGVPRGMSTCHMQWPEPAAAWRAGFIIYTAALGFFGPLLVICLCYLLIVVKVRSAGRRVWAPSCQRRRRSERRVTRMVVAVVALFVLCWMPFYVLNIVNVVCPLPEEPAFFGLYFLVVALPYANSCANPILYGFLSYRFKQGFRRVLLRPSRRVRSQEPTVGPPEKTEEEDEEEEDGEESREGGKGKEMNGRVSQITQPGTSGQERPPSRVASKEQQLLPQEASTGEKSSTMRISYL
Voltage-dependent L-type calcium channel subunit alpha-1C, sequence (Q13936 whole entry): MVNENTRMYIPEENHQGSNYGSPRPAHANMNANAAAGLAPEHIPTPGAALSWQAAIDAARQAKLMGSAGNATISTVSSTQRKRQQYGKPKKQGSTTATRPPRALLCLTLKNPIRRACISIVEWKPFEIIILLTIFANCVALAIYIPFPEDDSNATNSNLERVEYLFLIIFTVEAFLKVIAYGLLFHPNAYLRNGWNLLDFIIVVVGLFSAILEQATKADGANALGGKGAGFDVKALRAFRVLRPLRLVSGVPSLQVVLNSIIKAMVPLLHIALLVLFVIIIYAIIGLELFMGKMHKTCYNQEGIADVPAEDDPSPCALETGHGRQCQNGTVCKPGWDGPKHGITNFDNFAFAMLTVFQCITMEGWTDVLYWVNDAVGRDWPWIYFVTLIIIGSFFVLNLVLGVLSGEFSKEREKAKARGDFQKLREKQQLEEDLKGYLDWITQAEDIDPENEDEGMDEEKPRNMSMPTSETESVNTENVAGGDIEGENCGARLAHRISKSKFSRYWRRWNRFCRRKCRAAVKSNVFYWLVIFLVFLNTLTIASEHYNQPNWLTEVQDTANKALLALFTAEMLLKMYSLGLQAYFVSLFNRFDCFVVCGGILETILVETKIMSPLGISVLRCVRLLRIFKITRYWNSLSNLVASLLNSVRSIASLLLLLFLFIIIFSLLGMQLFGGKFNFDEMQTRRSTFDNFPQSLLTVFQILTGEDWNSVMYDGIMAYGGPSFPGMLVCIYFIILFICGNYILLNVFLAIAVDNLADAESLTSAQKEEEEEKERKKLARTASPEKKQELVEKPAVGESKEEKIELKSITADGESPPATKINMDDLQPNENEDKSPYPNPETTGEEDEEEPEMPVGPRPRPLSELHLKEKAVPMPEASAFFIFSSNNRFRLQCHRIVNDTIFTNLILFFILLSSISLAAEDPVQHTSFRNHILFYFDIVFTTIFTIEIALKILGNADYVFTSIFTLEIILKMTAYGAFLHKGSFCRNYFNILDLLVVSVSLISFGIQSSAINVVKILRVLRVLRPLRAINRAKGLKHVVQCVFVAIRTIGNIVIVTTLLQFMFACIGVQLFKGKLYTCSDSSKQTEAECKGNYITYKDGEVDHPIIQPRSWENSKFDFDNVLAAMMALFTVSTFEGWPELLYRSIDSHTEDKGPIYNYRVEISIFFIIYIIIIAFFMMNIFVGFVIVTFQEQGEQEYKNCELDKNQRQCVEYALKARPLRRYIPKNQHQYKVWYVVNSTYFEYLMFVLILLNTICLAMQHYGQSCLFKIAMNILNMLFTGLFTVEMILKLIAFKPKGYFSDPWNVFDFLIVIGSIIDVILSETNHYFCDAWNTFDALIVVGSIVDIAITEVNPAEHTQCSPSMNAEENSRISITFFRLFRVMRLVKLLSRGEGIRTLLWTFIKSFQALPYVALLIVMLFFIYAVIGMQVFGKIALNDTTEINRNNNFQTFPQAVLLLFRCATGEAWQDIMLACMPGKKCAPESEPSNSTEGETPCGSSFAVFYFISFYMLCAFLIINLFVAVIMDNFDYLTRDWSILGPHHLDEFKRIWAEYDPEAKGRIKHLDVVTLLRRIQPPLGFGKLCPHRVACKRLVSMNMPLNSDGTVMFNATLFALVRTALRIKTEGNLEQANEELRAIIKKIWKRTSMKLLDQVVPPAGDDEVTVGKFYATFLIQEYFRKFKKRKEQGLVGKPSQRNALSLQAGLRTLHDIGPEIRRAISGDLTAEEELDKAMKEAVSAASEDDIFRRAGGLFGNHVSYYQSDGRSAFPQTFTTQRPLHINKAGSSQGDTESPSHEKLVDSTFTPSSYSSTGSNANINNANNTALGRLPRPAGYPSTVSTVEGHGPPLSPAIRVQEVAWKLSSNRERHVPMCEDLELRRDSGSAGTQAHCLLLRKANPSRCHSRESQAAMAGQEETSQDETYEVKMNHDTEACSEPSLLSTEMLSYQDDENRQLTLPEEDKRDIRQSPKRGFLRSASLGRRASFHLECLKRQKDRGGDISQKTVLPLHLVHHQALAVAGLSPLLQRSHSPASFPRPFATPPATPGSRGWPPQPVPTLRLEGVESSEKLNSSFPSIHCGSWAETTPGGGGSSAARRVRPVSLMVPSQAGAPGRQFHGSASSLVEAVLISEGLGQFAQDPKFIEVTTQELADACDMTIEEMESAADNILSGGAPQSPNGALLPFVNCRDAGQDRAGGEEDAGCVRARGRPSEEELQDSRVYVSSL

## CCOc1cc(CN2CCC3(CC2)CC(=O)N(c2ccc(C(=O)O)cc2)C3)cc(OCC)c1-c1ccc(F)cc1.O=C(O)C(F)(F)F
[1]
  concentration at 3 h: 351 nM
[2]
  IC50: > 10 µM
[3]
  IC50: > 10 µM
[4]
  IC50: > 15 µM
[5]
  IC50: > 15 µM
[6]
  IC50: 3 µM
[7]
  Fu: 5.7%
[8]
  clearance: 11.8 mL/min/kg
[9]
  half-life: 1.9 h
[10]
  half-life: 16.5 h
[11]
  half-life: 2 h
[12]
  Fu: 2.2%
Cytochrome P450 3A4
  IC50: > 50 µM
[13]
  Activity: Not Active
[14]
  solubility: 300 µg/mL
Pancreatic islet [15]
  Activity: Active
Pancreatic islet [16]
  Activity: inactive
[17]
  concentration at 3 h: 131 nM
[18]
  concentration at 3 h: 11 nM
[19]
  concentration at 3 h: 4 nM
[20]
  Cp(f): 16.1 nM
[21]
  Cp(f): 6 nM
[22]
  Cp(f): 1.6 nM
[23]
  Cp(f): 0.5 nM
Mus musculus [24]
  Activity: Non-Toxic
Mus musculus [25]
  Activity: Active
Mus musculus [26]
  Activity: Active
Mus musculus [27]
  Activity: Active
Mus musculus [28]
  Activity: Active

Reference: ChEMBL document CHEMBL4266056, “Discovery and Pharmacology of a Novel Somatostatin Subtype 5 (SSTR5) Antagonist: Synergy with DPP-4 Inhibition” (ACS Med Chem Lett, 2018)
